Assay outcomes from PubChem.
NadD inh – NadD (S. aureus) enzyme inhibition | purified NadD enzyme, colorimetric absorbance read-out | inhibition, % at 20 µM | 360,000 compounds, 0.78% hits; in the data active = inhibition above about 26%
HCV core dimer – HCV core protein dimerization inhibition. TR-FRET GST/Flag-core106 dimerization, 1536-well. inhibition, % at 5 µM. 300,000 compounds, 0.33% hits;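 active = inhibition above the mean of all tested compounds plus 3 SD, set per screening campaign, cut at about 45% in these data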
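Material: Tagged HCV core106 pair (GST and Flag) | Amount: GST-core106 13.5 nM, Flag-core106 17 nM | Medium: KF-containing HEPES buffer, pH 7.45, DTT, CHAPS, BSA | Reagent: Eu donor and XL665 acceptor anti-tag antibodies | Schedule: 4 h at 22.5 °C | Technique: Time-resolved FRET, ex 340 nm, em 617 and 671 nm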
TbMetRS inhib – Trypanosoma brucei MetRS inhibition | purified T. brucei MetRS, ATP depletion, Kinase-Glo luminescence | inhibition, % at 11.9 µM | 360,000 compounds, 0.4% hits;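 active = inhibition above a per-plate cutoff of the control wells' mean inhibition plus 3 SD, cut at about 5.5% in these data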;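 note: 0% = DMSO wells median and 100% = median of wells with control inhibitor compound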
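Material – parasite MetRS enzyme · Medium – HEPES-MgCl2-KCl buffer plus DTT, spermine, BSA, pyrophosphatase · Reagent – ATP, methionine and E. coli bulk tRNA substrates · Times – 15 min enzyme-compound preincubation, 2 h reaction, 10 min detection, 25 °C · Measured by – luminescence of leftover ATP · Evaluation – percent inhibition relative to median high and low control wells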
Rce1 inhib – yeast Ras-converting enzyme inhibition; 290,000 compounds, 0.27% hits; Q03530; AID 2563; yeast membranes, quenched prenylated peptide cleavage fluorescence; calls only;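 active = fall in fluorescence gain of 50% or more versus controls, with final raw signal at or below 3038400; inconclusive = same 50% fall but final raw signal above 3038400; inactive = fall in fluorescence gain under 50%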;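 note: plate controls were neutral control wells for no effect and wells lacking membranes for full effect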
Target sequence (Q03530 whole entry, looked up): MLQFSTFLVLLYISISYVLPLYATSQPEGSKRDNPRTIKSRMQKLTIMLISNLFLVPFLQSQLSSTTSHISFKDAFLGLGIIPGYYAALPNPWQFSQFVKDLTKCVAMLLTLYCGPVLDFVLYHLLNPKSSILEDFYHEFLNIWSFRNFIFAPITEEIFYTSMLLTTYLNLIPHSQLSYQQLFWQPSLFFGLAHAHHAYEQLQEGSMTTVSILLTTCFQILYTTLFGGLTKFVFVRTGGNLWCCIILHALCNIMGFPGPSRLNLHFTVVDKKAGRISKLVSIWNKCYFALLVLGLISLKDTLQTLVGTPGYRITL
Pemphigus Ab inh – human desmoglein-3 autoantibody binding inhibition; binding (percent of control), % at 10 µM; DSG3-coupled beads, scFv-anti-DSG3-GFP binding, flow cytometry; active compounds read low; P32926; 310,000 compounds, 0.48% hits;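 active = binding more than 3 SD below its plate's average and above zero; inconclusive = below that plate limit but binding exactly zero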;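 note: hits lower antibody fragment binding to DSG3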
Starred values were filed as active, the others as inactive; i = inactive; ? = inconclusive; . = no result given; + = active, no number. Hits are enriched below; roughly 1.9% of the tested compounds scored in any of these assays.

SMILES	NadD inh	HCV core dimer	TbMetRS inhib	Rce1 inhib	Pemphigus Ab inh
COc1ccc(N2CCN(C(=O)NCc3ccc(OC)c(OC)c3)CC2)cc1	0	-5	-1	i	.
Cc1ccc2nc(-c3ccc(O)c(O)c3)cn2c1	-2	-10	-1	i	111
Cc1ccc(C(=O)COC(=O)CCC(=O)NC2CCCCC2)cc1[N+](=O)[O-]	1	-4	-1	i	85
Cc1cccc(-c2nn(-c3ccccc3)cc2C(=O)Nc2cccc(S(=O)(=O)NC3=NCCC3)c2)c1	0	12	0	i	101
COc1ccc(N2Cc3ccccc3C2=O)cc1	3	-16	-4	i	113
COc1ccc(Cl)cc1C(=O)NCCN(C)C	-6	-3	-1	i	.
Cc1ccc(Sc2ccc(NC(=O)c3ccc(S(C)(=O)=O)cc3Cl)cc2)cc1	7	34	0	i	-16*
O=C(/C(=N\O)n1cncn1)c1ccc(Cl)cc1Cl	1	-2	3	i	100
COc1cc(CN(C)c2ncnc3sccc23)ccc1OC(F)F	2	6	-1	i	35*
O=C1/C(=C\c2cc(Br)cc(Br)c2O)SC(=S)N1Cc1ccccc1	42*	6	0	i	89
COc1ccc2c(c1)c(=O)cc(-c1ccccc1)n2C	2	0	0	i	.
C#CCOCCOCCOCCNc1nc(N2CCN(C(=O)[C@H](CCC(=O)O)n3cc(C(N)Cc4ccc(O)cc4)nn3)CC2)nc(N2CCN(C(=O)[C@H](CCC(=O)O)n3cc(C(N)Cc4ccc(O)cc4)nn3)CC2)n1 (some centres not stated)	.	5	.	i	.
COc1ccccc1N1CCN(CCN2C(=O)CC(=C3c4ccccc4-c4ccccc43)C2=O)CC1	.	24	.	.	.
CCOC(=O)c1cc(-c2ccccc2)sc1NC(=O)C(C)Sc1nnnn1C (configuration not stated)	7	-6	0	+	99
Cc1ccc(NC(=O)C(C)Sc2nc3nc(C)cc(C)n3n2)cc1 (configuration not stated)	3	.	0	.	96
O=C(NCc1ccc(Cl)cc1)c1ccncc1	5	2	0	i	83*
CC(C)c1ccc2[nH]c(O)c(N=NC(=O)c3cccc(S(=O)(=O)Nc4ccc(Cl)cc4)c3)c2c1	37*	12	0	i	.
CCn1c(SCC(=O)Nc2ccc3c(c2)OCO3)nnc1C1CC1	-3	8	0	.	.
S=c1[nH]nc(-c2ccccc2)o1	-1	-5	-1	+	101
CSc1ccc(C2=C/C(=C3/SC(=S)NC3=O)c3ccccc3O2)cc1	38*	.	0	.	81*
CCCCc1nc2sc3c(SCC(=O)NCc4ccco4)ncnc3c2c2c1CCC2	28	105*	0	i	.
COc1cc(CNCCNC(=O)c2nonc2N)ccc1OCc1ccc(Cl)nc1	-5	-1	0	i	97
COC(=O)CN1C(=S)N(Cc2ccccc2)C(=O)C1CC(=O)Nc1ccc(Br)cc1 (configuration not stated)	-9	4	64*	i	107
O=C(Nc1cccc([N+](=O)[O-])c1)c1ccc(CSc2ccccc2)cc1	6	3	-1	i	80*
Cc1ccc(C)n1NC(=O)c1cccs1	26	20	-1	i	83*
SMILES	NadD inh	HCV core dimer	TbMetRS inhib	Rce1 inhib	Pemphigus Ab inh
Oc1c(Cl)cc(Cl)cc1/C=N/c1nc(-c2ccc(Cl)cc2)cs1	25*	-14	0	i	81
O=C1C(Cl)=C(N2CCCCC2)C(=O)C(Cl)=C1c1cnc(N2CCCCC2)s1	33*	.	0	i	84
CN(CC(=O)Nc1sccc1C#N)C1CCCCC1	17	51*	1	i	.
COc1ccc2nc(N(CCN(C)C)C(=O)c3ccc4ccccc4c3)sc2c1	2	-5	0	i	113
CN(C)c1ccc(/C=C(\NC(=O)c2ccccc2)C(=O)NCCN2CCOCC2)cc1	-5	-9	-1	i	.
COCCNC(=S)N(CCN(C)C)Cc1cc2cc3c(cc2[nH]c1=O)OCO3	-10	-9	0	i	116
Cc1c(C(=O)NCCC2=CCCCC2)oc2ccc(S(=O)(=O)N3CCC4(CC3)OCCO4)cc12	-2	7	-1	i	99
O=[N+]([O-])c1ccc(/C([O-])=C(/C(=S)NCc2ccco2)[n+]2ccccc2)cc1	12	52*	0	i	96
O=C(NCCc1c[nH]c2ccccc12)OCCSS(=O)(=O)O	6	0	-1	+	103
Cc1cccc(C)c1NC(=O)C(c1ccncc1)n1c(=O)c(-c2ccco2)nc2ccccc21 (configuration not stated)	.	.	-1	.	.
O=C(COC(=O)CCc1ccccc1)NCc1ccccc1	-2	.	0	.	103
COc1ccc(CNC(=O)C2CCC(CNc3c(N4CCCCC4)c(=O)c3=O)CC2)cc1 (configuration not stated)	1	0	0	i	98
O=C(O)c1ccc(CSc2nc3ccc(NC(=O)c4ccccc4C(=O)O)cc3s2)cc1	6	2	0	i	108
CNC(=O)c1[nH]cnc1C(=O)Nc1ccc(Cl)cc1	-3	-6	0	i	110
C=C(C)CSc1cc(C)nc2c(-c3ccccc3)c(C)nn12	3	-4	0	+	113
CCOc1ccc(/C=N/NC(=O)Cc2csc(Nc3cccc(C(F)(F)F)c3)n2)c(OCC)c1	9	24	1	i	105
COc1ccc(-n2sc3ccccc3c2=O)cc1	-4	.	0	.	74*
Cc1cc(NC(=O)c2ccc(Cl)cc2)c(C)cc1O	-1	-6	0	i	98
Clc1ccc(-n2c(SCc3nc4ccccc4[nH]3)nnc2-c2ccncc2)cc1	-1	-5	6.7*	i	105
CCc1ccc(N(C(C)=O)c2nc(CCl)cs2)cc1	-7	-1	-1	.	87*
CCCCCCn1cc(CN2CC(N3CCN(Cc4cccc(C)c4)CC3)CS2(=O)=O)nn1 (configuration not stated)	-4	.	-1	.	.
CS(=O)(=O)c1ccc2nc(NC(=O)CCC(=O)c3cccs3)sc2c1	14	74*	0	i	.
Cc1cc(C(=O)Cn2nnc(-c3ccc(Cl)cc3)n2)c(C)n1CC1CCCO1 (configuration not stated)	-7	3	-1	i	102
COc1cc(C(=O)NC2CCN(CC(=O)NC3CCCCC3C)CC2)cc(OC)c1OC (configuration not stated)	-7	6	0	i	.
CCOc1ccc(S(=O)(=O)NC(Cc2cnc[nH]2)C(=O)O)cc1 (configuration not stated)	-1	1	-1	i	8.8*
CS(=O)(=O)c1ccc2nc(NC(=O)Nc3ccccc3F)sc2c1	4	-5	2	i	88*
COC(=O)N/N=C/c1cn(Cc2c(Cl)cccc2Cl)c2ccccc12	-2	-1	0	i	81*
